HKDC1 inhibitor: blocks human hexokinase HKDC1 activity; recombinant HKDC1, G6PDH/diaphorase resazurin coupled fluorescence; inhibition, % at 20 µM; 0.16% of 340,000 active; AID 493160;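 active means inhibition above about 35% when tested at 20 µM, limit read from the data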;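 further: plate controls were DMSO wells with enzyme for no effect and DMSO wells lacking enzyme for full effect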
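Assay system: recombinant HKDC1 hexokinase; detection: coupled resazurin fluorescence, excitation 525 nm, emission 613 nm; benchmarks: DMSO-plus-enzyme-mix negative control, buffer-substituted positive control; compound dosing: single 20 µM dose; schedule: 90 min at room temperature in dark; also added: glucose plus 1 mM ATP as hexokinase substrates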
Diaphorase inh: counter-screen for diaphorase-based assays: diaphorase inhibitors and chemical oxidizers; 0.69% of 190,000 active; AID 1217; diaphorase resazurin-to-resorufin fluorescence, NADH, 16 min; bacterial (C. kluyveri) enzyme, not human; inhibition, % at 20 µM;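 active means primary screen inhibition at 20 µM above a set limit, cut at about 50% in these data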;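 further: plate controls were DMSO with full reaction for no effect and wells lacking NADH for full effect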
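controls = No-NADH positive control and DMSO neutral control | system = Clostridium kluyveri diaphorase enzyme | timing = reaction incubation of 16 min at room temperature | signal = resorufin fluorescence 544/590 nm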
G6PDH counter: inhibits Leuconostoc G6PDH, flagging false hits in G6PDH-based assays | Purified L. mesenteroides G6PDH, diaphorase/resazurin coupled fluorescence, 45 min | inhibition, % at 5 µM | 0.12% of 200,000 active; in the data active means inhibition above about 50%
PfG6PD inh: PfG6PD (Plasmodium falciparum) enzyme inhibition. PfGluPho enzyme, NADPH resazurin-diaphorase fluorescence. inhibition, % at 20 µM. 0.78% of 350,000 active. AID 504690;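 active means inhibition reaching at least a set limit at 20 µM in the primary screen, cut at about 59% in these data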;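 further: 0% = DMSO wells with substrate and 100% = DMSO wells lacking glucose-6-phosphate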
The depositor's hits bear a star; / = no result shown. Only some compounds are listed: those with a hit (about 1.2% of all), similar ones and a draw of the others.

SMILES	HKDC1 inhibitor	Diaphorase inh	G6PDH counter	PfG6PD inh
O=C(COc1ccc(Cl)cc1Cl)N/N=C/c1cccnc1	-4.9	/	/	-0.9
CC(C)(C)c1nnc(NC(=O)c2ccc3c(c2)OCO3)s1	-6.3	/	/	104.8*
CCN(c1ccccc1)S(=O)(=O)c1ccc(C(=O)Nc2ncccc2O)cc1	9.4	/	/	-28.4
Cc1ccc2nc(NC(=O)C3CCN(C(=O)c4ccc(F)cc4)CC3)sc2c1	-2.7	/	/	16.3
Cc1ccc(C)n1-c1ccc(N2CCOCC2)c(Br)c1	-2.1	56.0*	0.2	9.2
Cc1ccc(OCCSc2nc3ccccc3n2CC(=O)O)cc1C	1.4	/	/	-19.2
CC(C)N1C(=O)/C(=C\c2nc3ccccc3c(=O)[nH]2)c2ccccc21	21.7	56.0*	-1.7	46.7
Cc1ccc(C2CC(c3ccccc3)=NN2C(=S)Nc2ccccc2)o1 (centres undefined)	10.2	76.3*	14.4	22.4
Cc1snc(SCc2ccc(Cl)cc2)c1C#N	0.7	/	/	4.1
CC(=O)c1c(NCCc2ccccc2)nc(=S)n(-c2ccccc2)c1C	-3.7	87.7*	2.5	-22.3
COc1cc2[nH]c(=S)nc(NC3CCCCCC3)c2cc1OC	6.2	75.3*	-3.4	6.7
C=CCN(c1ccccc1OC)S(=O)(=O)c1cccc(C(=O)NCC(c2ccc(OC)cc2)N2CCCC2)c1 (centres undefined)	-1.5	/	/	11.8
COc1ccccc1N1CCN(Cc2cc(Br)c(O)c3ncccc23)CC1	-27.1	58.2*	18.9	-4.2
O=C(NCc1ccc(N2CCCC2=O)cc1)c1cc(COc2c(F)cccc2F)on1	-6.4	/	/	-19.9
CC(=O)Sc1nc(-c2ccccc2)[nH]c1S(=O)(=O)c1ccc(C)cc1	-3.4	36.5	14.6	64.6*
Nc1ccc(N2CCCCC2)cc1N1CCCCC1	32.3	57.2*	6.1	48.8
CCCCn1c(N)c(N(CCOC)C(=O)c2cccc(S(=O)(=O)N(C)c3ccc(C)cc3)c2)c(=O)[nH]c1=O	4.9	/	/	3.3
CCCCC[C@H](O)/C=C/[C@@H]1[C@@H](C/C=C\CCCC(=O)O)[C@@H](O)C[C@H]1O	-7.2	-3.6	11.2	-1.4
C#CC1(O)CCC2C3CCc4cc(O)cc(C)c4C3CCC21C (centres undefined)	8.9	/	/	-9.3
CCCOc1ccccc1OCC(=O)Nc1cc(Cl)ccc1-n1cncn1	-1.8	/	/	-1.6
O=[N+]([O-])C1=CC=C2C(=NC3(CCCCC3)N2O)C1=NC1CCCCC1	26.4	82.8*	25.9	14.8
O=C(O)c1ccccc1NS(=O)(=O)c1ccc(NNC(=S)Nc2ccc(OC(F)F)cc2)c([N+](=O)[O-])c1	-9.1	67.3*	6.9	-1.4
S=c1[nH]ncn2c1cc1oc3ccccc3c12	-2.9	50.8*	5.9	17.5
CCN(Cc1ccncc1)Cc1c(O)ccc2ccccc12	21.0	64.3*	28.0	0.8
CCCCCCn1c(SCC(=O)OC)nc2c1c(=O)[nH]c(=O)n2C	-16.7	14.6	-10.3	77.8*
SMILES	HKDC1 inhibitor	Diaphorase inh	G6PDH counter	PfG6PD inh
CC(=O)NCCCNS(=O)(=O)c1ccc(C)cc1	-5.8	67.0*	-0.3	5.1
C=CCNc1nc(NCc2ccccc2)c(C#N)c2c1CN(C)CC2	10.5	63.4*	11.9	56.9
O=C(Nc1ccon1)Nc1cccc(Cl)c1Cl	-1.3	/	/	20.2
O=C(/C=C/c1cc[n+](CC(=O)c2ccc3cccc4c3c2CC4)cc1)c1ccc2cccc3c2c1CC3	18.6	/	/	72.8*
Cc1nc2ccc(NC(=S)NCCCO)cc2nc1C	10.2	25.4	55.9*	15.3
OCc1ccc(O)c2ncccc12	-15.8	27.9	52.6*	-13.0
O=C(CCN1CCN(c2ccccc2)CC1)N/N=C/c1ccc(O)c(O)c1O	19.3	64.1*	32.6	47.8
Oc1ccc(NCc2cccc(OCc3ccc(F)cc3)c2)cc1	3.4	23.0	25.3	48.2
COc1cc(NC(=O)c2cccs2)c(OC)cc1NC(=O)Nc1ccc(F)cc1	9.3	/	/	8.8
CCSc1nnc(SCC(=O)NC2CCCCC2)s1	-4.0	/	/	13.1
O=S(=O)(c1ccc(N2CCOCC2)c(Cl)c1)N1CCOCC1	3.7	/	/	-12.3
CC(C)(C)N=C1C([N+](=O)[O-])=CC=C2C1=NC1(CCCCC1)N2O	12.1	76.5*	38.6	25.3

Screening data: PubChem BioAssay, Sanford-Burnham Center for Chemical Genomics
